Publication PMC8861424 (Molecular Therapy Oncolytics, 2022)
pIC50: −log10 of the molar value.

Tests used:
Primary HUVECs [1] = assay: HUVEC proliferation without VEGF165; type: cell-based; conditions: Homo sapiens, 72 h, read-out: IC50, cell proliferation
Method in brief: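 HUVECs grown in F-12 with 10% FBS, 18 U/mL heparin and 30 μg/mL ECGS. Seeded at 10,000 cells/well in triplicate and left to adhere overnight, then starved 24 h in 0.1% FBS. Test compound at 0.8, 3, 11.8, 46.8 and […] in 0.1% FBS, with no VEGF165 added. MTS absorbance read at 490 nm after 72 h. IC50 = concentration halving absorbance versus control.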

[2] = test system: VEGF165-induced HUVEC cell lines; assay: VEGF165-induced HUVEC proliferation; type: cell-based; conditions: Homo sapiens, 72 h, read-out: IC50, cell proliferation
MV-4-11 = assay: Cancer cell proliferation assay; type: cell-based; conditions: Homo sapiens, MV4-11, 72 h, read-out: IC50, cell proliferation
786-O = assay: Cancer cell proliferation assay; type: cell-based; conditions: Homo sapiens, 786-0, 72 h, read-out: IC50, cell proliferation
A375 = assay: Cancer cell proliferation assay; type: cell-based; conditions: Homo sapiens, A-375, 72 h, read-out: IC50, cell proliferation
A549 = assay: Cancer cell proliferation assay; type: cell-based; conditions: Homo sapiens, A549, 72 h, read-out: IC50, cell proliferation
HCT-116 = assay: Cancer cell proliferation assay; type: cell-based; conditions: Homo sapiens, HCT-116, 72 h, read-out: IC50, cell proliferation
BxPC-3 = assay: Cancer cell proliferation assay; type: cell-based; conditions: Homo sapiens, BXPC-3, 72 h, read-out: IC50, cell proliferation
[3] = test system: microvessel density (CD31); assay: Microvessel density by CD31 immunofluorescent staining in xenograft models; type: in vivo, mouse; conditions: for microvessel density (MVD), CD31 staining: mouse xenograft models
Method in brief: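 Xenograft tumor paraffin sections (8 μm) rehydrated and treated 30 min in Tris/EDTA, then blocked with PBS/0.3% Triton X. Primary rabbit anti-mouse CD31 (1:100) at 4°C overnight. Secondary Alexa Fluor 488 goat anti-rabbit IgG (1:50) for 2 h. MVD quantified from fluorescence images: five slides, four ×200 fields each.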

[4] = test system: VEGF165-induced Primary HUVECs; assay: VEGF165-induced HUVEC proliferation; type: cell-based; conditions: Homo sapiens, 72 h, read-out: IC50, cell proliferation
HT-29 = assay: Cancer cell proliferation assay; type: cell-based; conditions: Homo sapiens, HT-29, 72 h, read-out: IC50, cell proliferation
[5] = Body weight and tolerability in xenograft mice; type: in vivo, mouse
[6] = test system: KDR phosphorylation of HUVECs; assay: VEGF-induced KDR phosphorylation of HUVECs; type: cell-based, human; conditions: Figure S1
KDR, FLT3, and C-Kit = assay: KINOMEscan IC50 compared with sunitinib; type: binding, human
FLT3 = FLT3 (Homo sapiens, UniProt P36888); assay: KINOMEscan competition kinase binding assay
Sequence of FLT3 (P36888 27-993): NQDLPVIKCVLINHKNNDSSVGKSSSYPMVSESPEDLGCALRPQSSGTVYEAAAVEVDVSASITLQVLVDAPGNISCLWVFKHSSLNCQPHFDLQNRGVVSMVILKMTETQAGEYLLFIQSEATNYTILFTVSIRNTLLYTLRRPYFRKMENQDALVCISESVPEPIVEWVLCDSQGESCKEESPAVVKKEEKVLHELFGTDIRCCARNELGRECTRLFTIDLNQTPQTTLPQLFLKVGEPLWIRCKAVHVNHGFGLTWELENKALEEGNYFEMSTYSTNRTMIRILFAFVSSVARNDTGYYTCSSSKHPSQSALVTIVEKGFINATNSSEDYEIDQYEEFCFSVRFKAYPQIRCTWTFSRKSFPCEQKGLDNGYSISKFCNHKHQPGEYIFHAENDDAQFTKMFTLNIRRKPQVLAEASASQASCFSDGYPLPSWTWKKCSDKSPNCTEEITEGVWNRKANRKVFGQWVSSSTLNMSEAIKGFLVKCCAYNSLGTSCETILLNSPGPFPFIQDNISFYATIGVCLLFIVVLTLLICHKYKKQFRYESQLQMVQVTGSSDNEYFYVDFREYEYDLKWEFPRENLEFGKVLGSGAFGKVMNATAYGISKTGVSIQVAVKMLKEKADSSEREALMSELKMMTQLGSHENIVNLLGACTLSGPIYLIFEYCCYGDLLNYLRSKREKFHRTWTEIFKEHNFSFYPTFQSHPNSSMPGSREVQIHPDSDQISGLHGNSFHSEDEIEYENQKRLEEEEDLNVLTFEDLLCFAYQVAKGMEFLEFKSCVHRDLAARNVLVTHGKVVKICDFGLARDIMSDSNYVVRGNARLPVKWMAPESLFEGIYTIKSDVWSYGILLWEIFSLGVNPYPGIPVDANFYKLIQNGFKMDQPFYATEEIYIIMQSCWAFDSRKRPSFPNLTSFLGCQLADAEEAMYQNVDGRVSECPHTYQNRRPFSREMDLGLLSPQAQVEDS

MV-4-11 xenograft tumors = assay: Mouse xenograft tumor growth; type: in vivo; conditions: oral
Method in brief: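 Male athymic BALB/c nude mice, 6 weeks old, injected subcutaneously with 5 × 10⁶ MV-4-11 cells in the flank next to the right forelimb. […] Oral dosing at various doses for 3–4 weeks. Percent tumor growth inhibition calculated. Study repeated twice. Mean ± SD; ANOVA/t test.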

HT-29 xenograft tumors = assay: Mouse xenograft tumor growth; type: in vivo; conditions: HT-29-cell-derived xenograft models; oral
Method in brief: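 Two-step HT-29 xenograft in BALB/c nude mice. First, 5 × 10⁶ cells injected subcutaneously and grown to 100–300 mm³. Tumors then excised, minced into 1 mm³ pieces and implanted in the flank of new mice, then grown to 100–300 mm³. […] Oral dosing for 3–4 weeks. Percent tumor growth inhibition calculated. Study repeated once.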

ABCG2 = conditions: cited from earlier work
C-Kit = C-Kit (Homo sapiens, UniProt P10721); assay: KINOMEscan competition kinase binding assay
Sequence of C-Kit (P10721 26-976): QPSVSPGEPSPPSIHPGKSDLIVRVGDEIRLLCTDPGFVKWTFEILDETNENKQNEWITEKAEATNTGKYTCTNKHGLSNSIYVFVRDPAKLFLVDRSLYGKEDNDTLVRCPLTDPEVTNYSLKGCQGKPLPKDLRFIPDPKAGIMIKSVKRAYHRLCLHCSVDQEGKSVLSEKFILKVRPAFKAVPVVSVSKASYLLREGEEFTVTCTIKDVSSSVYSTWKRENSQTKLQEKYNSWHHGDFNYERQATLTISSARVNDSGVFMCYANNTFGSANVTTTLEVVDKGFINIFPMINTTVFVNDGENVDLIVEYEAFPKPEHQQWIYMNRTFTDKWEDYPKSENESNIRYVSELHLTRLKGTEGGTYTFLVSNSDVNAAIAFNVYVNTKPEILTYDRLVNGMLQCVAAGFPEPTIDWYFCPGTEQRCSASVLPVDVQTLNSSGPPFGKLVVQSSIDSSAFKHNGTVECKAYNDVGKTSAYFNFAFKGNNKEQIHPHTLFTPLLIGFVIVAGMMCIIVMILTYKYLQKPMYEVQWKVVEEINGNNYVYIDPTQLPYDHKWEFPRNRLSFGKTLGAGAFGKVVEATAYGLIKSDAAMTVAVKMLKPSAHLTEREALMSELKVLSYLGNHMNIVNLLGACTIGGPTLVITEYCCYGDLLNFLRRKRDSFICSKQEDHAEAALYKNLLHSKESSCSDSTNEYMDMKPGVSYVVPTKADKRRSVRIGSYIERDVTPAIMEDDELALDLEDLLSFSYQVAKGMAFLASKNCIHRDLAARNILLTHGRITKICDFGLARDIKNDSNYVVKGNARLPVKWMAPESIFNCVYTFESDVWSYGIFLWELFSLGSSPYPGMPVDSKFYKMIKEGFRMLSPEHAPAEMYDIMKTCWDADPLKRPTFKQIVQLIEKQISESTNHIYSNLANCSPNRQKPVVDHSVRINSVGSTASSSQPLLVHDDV

[7] = compared with other TKIs; cited from earlier work
A549 xenograft tumors = assay: Mouse xenograft tumor growth; type: in vivo; conditions: dose-dependent (abstract only)
PDGFRβ = PDGFRβ (Homo sapiens, UniProt P09619); assay: KINOMEscan competition kinase binding assay
Sequence of PDGFRβ (P09619 33-1106): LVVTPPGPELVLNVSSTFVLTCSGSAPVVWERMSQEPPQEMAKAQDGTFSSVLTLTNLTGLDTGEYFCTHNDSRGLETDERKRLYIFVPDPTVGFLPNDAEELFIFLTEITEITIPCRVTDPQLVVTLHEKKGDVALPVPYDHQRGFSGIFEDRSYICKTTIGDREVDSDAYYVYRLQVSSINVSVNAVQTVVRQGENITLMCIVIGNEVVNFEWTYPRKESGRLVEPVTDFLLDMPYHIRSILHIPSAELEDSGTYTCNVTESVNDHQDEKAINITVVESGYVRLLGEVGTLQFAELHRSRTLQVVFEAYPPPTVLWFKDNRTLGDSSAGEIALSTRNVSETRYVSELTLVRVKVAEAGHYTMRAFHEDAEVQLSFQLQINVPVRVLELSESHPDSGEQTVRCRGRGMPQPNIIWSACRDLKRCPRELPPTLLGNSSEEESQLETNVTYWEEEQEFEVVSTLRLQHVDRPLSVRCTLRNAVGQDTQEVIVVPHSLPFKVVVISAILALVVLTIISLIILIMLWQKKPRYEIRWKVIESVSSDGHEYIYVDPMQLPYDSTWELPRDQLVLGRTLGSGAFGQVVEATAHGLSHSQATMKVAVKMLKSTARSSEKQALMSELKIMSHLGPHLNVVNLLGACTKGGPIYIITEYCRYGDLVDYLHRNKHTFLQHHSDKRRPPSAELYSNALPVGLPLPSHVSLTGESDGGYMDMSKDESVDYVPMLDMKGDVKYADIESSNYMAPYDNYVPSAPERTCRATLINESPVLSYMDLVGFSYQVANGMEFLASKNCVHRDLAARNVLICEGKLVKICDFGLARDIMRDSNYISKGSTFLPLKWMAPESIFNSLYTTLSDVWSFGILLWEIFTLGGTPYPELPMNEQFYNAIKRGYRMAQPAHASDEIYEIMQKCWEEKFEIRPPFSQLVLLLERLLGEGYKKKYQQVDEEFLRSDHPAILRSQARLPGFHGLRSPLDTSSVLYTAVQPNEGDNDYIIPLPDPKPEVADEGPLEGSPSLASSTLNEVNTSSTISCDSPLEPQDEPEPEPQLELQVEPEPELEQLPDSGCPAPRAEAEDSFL

[8] = test system: choroidal neovascularization; assay: Matrigel-induced choroidal neovascularization model; type: in vivo; conditions: rat, days 10-20 after Matrigel injection, n = 6
Method in brief: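 Rats anesthetized with ketamine (40 mg/kg IP) and xylazine (6 mg/kg IP), then given a subretinal injection of 1.2 μL Matrigel diluted 3:1 with PBS. Test compound at 10 or 30 mg/kg on days 10–20 after injection; controls untreated. Rats perfused with PBS, DiI and 4% paraformaldehyde. Eyes cut in 100 μm serial sections and viewed by confocal microscopy. CNV area = summed section width × thickness. Mean ± SD; ANOVA/t test.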

CNV lesions = conditions: laser-induced CNV rat model; oral administration; cited from earlier work
Primary HUVECs [9] = assay: In vitro HUVEC tube formation assay; type: cell-based, human; conditions: at both 50 and 100 nM; VEGF165 30 ng/mL, 3 h

SMILES	pIC50 (Primary HUVECs [1])	pIC50 [2]	pIC50 (MV-4-11)	pIC50 (786-O)	pIC50 (A375)	pIC50 (A549)	pIC50 (HCT-116)	pIC50 (BxPC-3)	microvessel density (MVD), CD31 staining [3]	pIC50 [4]	pIC50 (HT-29)	other results
CN[C@@H]1C[C@H]2O[C@@](C)([C@@H]1OC)n1c3ccccc3c3c4c(c5c6ccccc6n2c5c31)C(=O)NC4 [Staurosporine, reference compound]	8.09											
CCN(CC)CCNC(=O)c1c(C)[nH]c(/C=C2\C(=O)Nc3ccc(F)cc32)c1C [Sunitinib, reference compound]		7.40	7.83	5.22	5.54	5.35	5.60	5.30	significantly inhibited	7.90	5.35	body weight loss ([5]; 40 mg/kg qd): severe body weight loss
Cc1[nH]c(/C=C2\C(=O)Nc3ccc(F)cc32)c(C)c1C(=O)N[C@H]1CCN(C(=O)N(C)C)C1 [Vorolanib]	< 5.70	7.19	6.85	< 5.05	< 5.05	< 5.05	< 5.05	< 5.05	suppressed the MVD of the mouse in a dose-dependent manner	7.03	< 5.05	VEGF-induced KDR phosphorylation of HUVECs [6]: inhibited the VEGF-induced KDR phosphorylation of HUVECs; IC50 fold lower than those of sunitinib (KDR, FLT3, and C-Kit): 4.7- to 15.4 fold; pIC50 (FLT3): 9.20; tumor growth inhibition (MV-4-11 xenograft tumors; 10 mg/kg bid): began to show significant inhibition; tumor regression (MV-4-11 xenograft tumors; 80 mg/kg bid): tumors completely disappeared; efficacious dose (HT-29 xenograft tumors): 40–160 mg/kg bid; drug efflux function of ABCG2 (ABCG2): inhibition of the drug efflux function of ABCG2; pIC50 (C-Kit): 9.85; half-life [7]: shorter half-life; tissue accumulation [7]: limited tissue accumulation; tumor growth (A549 xenograft tumors): inhibited tumor growth; pIC50 (PDGFRβ): 9.89; CNV area ([8]; 10 mg/kg): 493.58 ± 317.17 × 10^3 μm^2; CNV area ([8]; 30 mg/kg): 357.70 ± 276.97 × 10^3 μm^2; CNV lesions (CNV lesions): could reduce CNV lesions; microvessel density (MVD) inhibitory activity ([3]; high-dose vorolanib 160 mg/kg twice daily [bid]): comparable with sunitinib; body weight loss / toxicity ([5]; orally administered vorolanib): no obvious body weight loss or other significant toxicity observed; VEGF165-induced tube formation of HUVECs (Primary HUVECs [9]): inhibited the VEGF165-induced tube formation of HUVECs, in vitro, with inhibitory strengths comparable with that of sunitinib
